# Assay results as given in PubChem BioAssay AID493091 (Sanford-Burnham Center for Chemical Genomics, 2011).
# About 3,000 (0.88%) of roughly 340,000 compounds were called active. The entries come from a sample that favours actives as a whole. Unmarked numbers belong to inactive results.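 The calls were made as follows: active = inhibition above about 50% at 20 µM (limit read from the data); inactive = the rest.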
# Molecular target: Carboxy-terminal domain RNA polymerase II polypeptide A small phosphatase 1 (Homo sapiens) (UniProt Q9GZU7)
# Assay: inhibition of human SCP1 dephosphorylation activity – biochemical, colorimetric, uHTS, primary screen (AID 493091);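 also: plate controls were DMSO wells with enzyme for no effect and wells lacking enzyme for full effect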
# Details: Recombinant Scp1, phosphopeptide, malachite green phosphate absorbance; at 20 µM; active compounds read high
# In short: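 Test system – truncated SCP-1 phosphatase (76-261aa) · Reagent – Phosphorylated 17-residue peptide substrate · Incubation – 45 min room-temperature reaction, 5 min colour, 30 min stabiliser · Detection – colorimetric phosphate reagent with accelerator and stabiliser, absorbance at 630 nm · Measure – % inhibition at 20 µM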
# Carboxy-terminal domain RNA polymerase II polypeptide A small phosphatase 1 (Homo sapiens), sequence (Q9GZU7 76-261 limits assumed): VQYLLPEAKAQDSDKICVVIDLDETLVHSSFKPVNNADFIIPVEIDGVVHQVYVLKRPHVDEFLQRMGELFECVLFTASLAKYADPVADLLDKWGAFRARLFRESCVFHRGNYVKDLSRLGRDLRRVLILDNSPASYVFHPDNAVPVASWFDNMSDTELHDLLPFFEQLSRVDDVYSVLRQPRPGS
row,SMILES,inhibition
1,CN(C)C(=O)Oc1ccc2c(c1)O/C(=C\c1ccccc1)C2=O,-15.9%
2,COc1ccc2c(c1)NP(=S)(c1ccccc1)N2 (stereo not given),0.52%
3,COc1ccccc1N=Nc1c(O)[nH]c(=S)[nH]c1=O,9.19%
4,O=C(O)CCn1cc(C=C2C(=O)NC(=S)NC2=O)c(-c2cccc(Br)c2)n1,69.2% (active)
5,CC(=O)N(C1=NCCCS1)c1ccccc1F,-8.48%
6,COc1ccccc1N=C1SCCCN1C,95.3% (active)
7,Nc1ccc(Cc2ccc(N)c(Cl)c2)cc1Cl,-6.26%
8,Cc1ccc(C2CN(C)CC2C(=O)c2ccc(F)cc2)cc1 (stereo not given),2.83%
9,COC(=O)C1=C(c2cc3ccccc3s2)C[C@@H]2CC[C@H]1N2C(=O)NCc1cccc2ccccc12,-7.13%
10,O=C(Cc1ccc(Cl)cc1)NCCN1CCN(C(=O)Cc2ccc(Cl)cc2)CC1,-8.32%
11,O=C1NC(=O)N(Cc2ccco2)C(=O)/C1=C\c1ccc(-c2ccc(F)cc2)o1,5.05%
12,Cc1ccc(C)c(NC2=NCCCS2)c1,-6%
13,CC(=O)Nc1ccc(C(=O)C(Cc2ccccc2)N(C)C)cc1 (stereo not given),-12.1%
14,COc1ccc(N2C(=O)/C(=C/c3ccco3)C(=O)NC2=S)cc1,92.7% (active)
15,O=c1[nH]c(=O)n(CCc2ccccc2)c(O)c1/C=N/N1CCOCC1,-5.04%
16,CCN(CC)C(=O)Oc1ccc(NC(=O)N2CCOCC2)cc1,-3.55%
17,COc1cccc(N2C(=O)NC(=O)/C(=C\c3ccc([N+](=O)[O-])s3)C2=O)c1,17.3%
18,Cc1ccc(S(=O)(=O)N(C)c2ccc(C(=O)NCC3(N(C)C)CCCCC3)cc2)cc1,-2.43%
19,O=c1[nH]c(=O)n(CCc2ccc(F)cc2)c(O)c1/C=N/N1CCCCC1,51% (active)
20,O=c1[nH]c(=O)n(-c2ccc(F)cc2)c(O)c1C=NCCN1CCCCC1,-0.8%
21,CSc1ccc(C(=O)C2CCCN(Cc3ccn[nH]3)C2)cc1 (stereo not given),-7.2%
22,O=C(NCC(c1cccnc1)N1CCN(c2ccccc2)CC1)Oc1ccccc1 (stereo not given),-0.44%
23,CCN(CC)CCOC(=O)c1cc2cc(COC)ccc2o1,70.7% (active)
24,CN1CCN(Cc2ccc(OC(F)(F)F)cc2)CC1,22.4%
25,CC1CNCCN1c1ccc(Cl)cc1 (stereo not given),2.17%
